In ChEMBL document CHEMBL3585281, “Antibacterial Labdane Diterpenoids from Vitex vestita” (2015):
Values after ≈ are worked out from the molar mass of the structure shown.

Columns and labels:
Format in all cases: functional
Bacillus cereus [1] = assay: Antibacterial activity against Bacillus cereus CIP 6624 after 18 hrs by agar dilution method; conditions: CIP 6624, 18 h
In short: (§1)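 Agar-dilution MIC against Gram-positive strains. Compounds in DMSO, geometric dilutions giving final 100−0.75 mg/L in Mueller Hinton agar. Strains grown 18 h at 37 °C in trypticase soy broth, diluted in sterile water, spotted by Steers inoculator (about 1000 UFC/spot). Plates incubated 18 h at 37 °C; DMSO blank; ofloxacin positive control. MIC = lowest concentration with no visible growth.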

Bacillus cereus [2] = assay: Antibacterial activity against Bacillus cereus N190 after 18 hrs by agar dilution method; conditions: N190, 18 h; in short: as §1
Bacillus cereus [3] = assay: Antibacterial activity against Bacillus cereus N258 after 18 hrs by agar dilution method; conditions: N258, 18 h; in short: as §1
Bacillus cereus [4] = assay: Antibacterial activity against Bacillus cereus N349 after 18 hrs by agar dilution method; conditions: N349, 18 h; in short: as §1
Bacillus spizizenii = assay: Antibacterial activity against Bacillus subtilis ATCC 6633 after 18 hrs by agar dilution method; conditions: ATCC 6633, 18 h; in short: as §1
Corynebacterium striatum = assay: Antibacterial activity against Corynebacterium striatum N840 after 18 hrs by agar dilution method; conditions: N840, 18 h; in short: as §1
Enterococcus avium = assay: Antibacterial activity against Enterococcus avium CIP 104053 after 18 hrs by agar dilution method; conditions: CIP 104053, 18 h; in short: as §1
[5] = tested on: Enterococcus casseliflavus; assay: Antibacterial activity against Enterococcus casseliflavus N487 after 18 hrs by agar dilution method; conditions: N487, 18 h; in short: as §1
[6] = tested on: Enterococcus casseliflavus; assay: Antibacterial activity against Enterococcus casseliflavus CIP 103018 after 18 hrs by agar dilution method; conditions: CIP 103018, 18 h; in short: as §1
Enterococcus durans = assay: Antibacterial activity against Enterococcus durans CIP 104999 after 18 hrs by agar dilution method; conditions: CIP 104999, 18 h; in short: as §1
Enterococcus faecalis [7] = assay: Antibacterial activity against Enterococcus faecalis CIP 103214 after 18 hrs by agar dilution method; conditions: CIP 103214, 18 h; in short: as §1
Enterococcus faecalis [8] = assay: Antibacterial activity against Enterococcus faecalis CIP 104676 after 18 hrs by agar dilution method; conditions: CIP 104676, 18 h; in short: as §1
Enterococcus faecalis [9] = assay: Antibacterial activity against Enterococcus faecalis N491 after 18 hrs by agar dilution method; conditions: N491, 18 h; in short: as §1
Enterococcus faecalis [10] = assay: Antibacterial activity against Enterococcus faecalis N518 after 18 hrs by agar dilution method; conditions: N518, 18 h; in short: as §1
Enterococcus faecalis [11] = assay: Antibacterial activity against Enterococcus faecalis N520 after 18 hrs by agar dilution method; conditions: N520, 18 h; in short: as §1
Enterococcus faecium [12] = assay: Antibacterial activity against Enterococcus faecium CIP 103014 after 18 hrs by agar dilution method; conditions: CIP 103014, 18 h; in short: as §1
Enterococcus faecium [13] = assay: Antibacterial activity against Enterococcus faecium CIP 107387 after 18 hrs by agar dilution method; conditions: CIP 107387, 18 h; in short: as §1
Enterococcus faecium [14] = assay: Antibacterial activity against Enterococcus faecium N490 after 18 hrs by agar dilution method; conditions: N490, 18 h; in short: as §1
Enterococcus faecium [15] = assay: Antibacterial activity against Enterococcus faecium N507 after 18 hrs by agar dilution method; conditions: N507, 18 h; in short: as §1
Enterococcus faecium [16] = assay: Antibacterial activity against Enterococcus faecium N733 after 18 hrs by agar dilution method; conditions: N733, 18 h; in short: as §1
Enterococcus faecium [17] = assay: Antibacterial activity against Enterococcus faecium N823 after 18 hrs by agar dilution method; conditions: N823, 18 h; in short: as §1
Enterococcus gallinarum [18] = assay: Antibacterial activity against Enterococcus gallinarum CIP 105985 after 18 hrs by agar dilution method; conditions: CIP 105985, 18 h; in short: as §1
Enterococcus gallinarum [19] = assay: Antibacterial activity against Enterococcus gallinarum N489 after 18 hrs by agar dilution method; conditions: N489, 18 h; in short: as §1
Enterococcus gallinarum [20] = assay: Antibacterial activity against Enterococcus gallinarum N492 after 18 hrs by agar dilution method; conditions: N492, 18 h; in short: as §1
Enterococcus hirae = assay: Antibacterial activity against Enterococcus hirae CIP 5855 after 18 hrs by agar dilution method; conditions: CIP 5855, 18 h; in short: as §1
Listeria innocua = assay: Antibacterial activity against Listeria innocua E044 after 18 hrs by agar dilution method; conditions: E044, 18 h; in short: as §1
Listeria monocytogenes [21] = assay: Antibacterial activity against Listeria monocytogenes CIP 103575 after 18 hrs by agar dilution method; conditions: CIP 103575, 18 h; in short: as §1
Listeria monocytogenes [22] = assay: Antibacterial activity against Listeria monocytogenes N783 after 18 hrs by agar dilution method; conditions: N783, 18 h; in short: as §1
Listeria monocytogenes [23] = assay: Antibacterial activity against Listeria monocytogenes N836 after 18 hrs by agar dilution method; conditions: N836, 18 h; in short: as §1
Listeria monocytogenes [24] = assay: Antibacterial activity against Listeria monocytogenes N851 after 18 hrs by agar dilution method; conditions: N851, 18 h; in short: as §1
Staphylococcus aureus [25] = assay: Antibacterial activity against Staphylococcus aureus ATCC 25923 after 18 hrs by agar dilution method; conditions: ATCC 25923, 18 h; in short: as §1
Staphylococcus aureus [26] = assay: Antibacterial activity against Staphylococcus aureus ATCC 9144 oxford after 18 hrs by agar dilution method; in short: as §1
Staphylococcus aureus [27] = assay: Antibacterial activity against Staphylococcus aureus CIP 483 after 18 hrs by agar dilution method; conditions: CIP 483, 18 h; in short: as §1
Staphylococcus aureus [28] = assay: Antibacterial activity against Staphylococcus aureus CIP 53154 after 18 hrs by agar dilution method; conditions: CIP 53154, 18 h; in short: as §1
Staphylococcus aureus [29] = assay: Antibacterial activity against Staphylococcus aureus CIP 53156 after 18 hrs by agar dilution method; conditions: CIP 53156, 18 h; in short: as §1
Staphylococcus aureus [30] = assay: Antibacterial activity against Staphylococcus aureus CIP 5710 after 18 hrs by agar dilution method; conditions: CIP 5710, 18 h; in short: as §1
Staphylococcus aureus [31] = assay: Antibacterial activity against Staphylococcus aureus CIP 7625 after 18 hrs by agar dilution method; conditions: CIP 7625, 18 h; in short: as §1
Staphylococcus aureus [32] = assay: Antibacterial activity against Staphylococcus aureus CRBIP 2121 after 18 hrs by agar dilution method; conditions: CRBIP 2121, 18 h; in short: as §1
[33] = tested on: Staphylococcus epidermidis; assay: Antibacterial activity against Staphylococcus epidermidis CIP 53124 after 18 hrs by agar dilution method; conditions: CIP 53124, 18 h; in short: as §1
[34] = tested on: Staphylococcus haemolyticus; assay: Antibacterial activity against Staphylococcus haemolyticus CIP 8156 after 18 hrs by agar dilution method; conditions: CIP 8156, 18 h; in short: as §1
[35] = tested on: Staphylococcus intermedius; assay: Antibacterial activity against Staphylococcus intermedius N987 after 18 hrs by agar dilution method; conditions: N987, 18 h; in short: as §1
[36] = tested on: Staphylococcus lugdunensis; assay: Antibacterial activity against Staphylococcus lugdunensis ATCC 43809 after 18 hrs by agar dilution method; conditions: ATCC 43809, 18 h; in short: as §1
[37] = tested on: Staphylococcus saprophyticus; assay: Antibacterial activity against Staphylococcus saprophyticus CIP 76125 after 18 hrs by agar dilution method; conditions: CIP 76125, 18 h; in short: as §1
[38] = tested on: Staphylococcus saprophyticus; assay: Antibacterial activity against Staphylococcus saprophyticus E260 after 18 hrs by agar dilution method; conditions: E260, 18 h; in short: as §1
Mammaliicoccus sciuri = assay: Antibacterial activity against Staphylococcus sciuri N993 after 18 hrs by agar dilution method; conditions: N993, 18 h; in short: as §1
Streptococcus agalactiae = assay: Antibacterial activity against Streptococcus agalactiae CIP 103227 after 18 hrs by agar dilution method; conditions: ATCC 13813, 18 h; in short: as §1

- MIC (Bacillus cereus [1]): 0.7 µM (≈ 0.253 µg/mL)
- MIC (Bacillus cereus [2]): 0.7 µM (≈ 0.253 µg/mL)
- MIC (Bacillus cereus [3]): 0.7 µM (≈ 0.253 µg/mL)
- MIC (Bacillus cereus [4]): 1.4 µM (≈ 0.506 µg/mL)
- MIC (Bacillus spizizenii): ≤ 0.2 µM
- MIC (Corynebacterium striatum): > 354 µM
- MIC (Enterococcus avium): 6 µM (≈ 2.17 µg/mL)
- MIC [5]: 11 µM (≈ 3.98 µg/mL)
- MIC [6]: 11 µM (≈ 3.98 µg/mL)
- MIC (Enterococcus durans): 1.4 µM (≈ 0.506 µg/mL)
- MIC (Enterococcus faecalis [7]): 3 µM (≈ 1.08 µg/mL)
- MIC (Enterococcus faecalis [8]): 3 µM (≈ 1.08 µg/mL)
- MIC (Enterococcus faecalis [9]): 6 µM (≈ 2.17 µg/mL)
- MIC (Enterococcus faecalis [10]): 11 µM (≈ 3.98 µg/mL)
- MIC (Enterococcus faecalis [11]): 354 µM (≈ 128 µg/mL)
- MIC (Enterococcus faecium [12]): 22 µM (≈ 7.95 µg/mL)
- MIC (Enterococcus faecium [13]): 177 µM (≈ 64 µg/mL)
- MIC (Enterococcus faecium [14]): 6 µM (≈ 2.17 µg/mL)
- MIC (Enterococcus faecium [15]): 354 µM (≈ 128 µg/mL)
- MIC (Enterococcus faecium [16]): > 354 µM
- MIC (Enterococcus faecium [17]): 354 µM (≈ 128 µg/mL)
- MIC (Enterococcus gallinarum [18]): 11 µM (≈ 3.98 µg/mL)
- MIC (Enterococcus gallinarum [19]): 6 µM (≈ 2.17 µg/mL)
- MIC (Enterococcus gallinarum [20]): 11 µM (≈ 3.98 µg/mL)
- MIC (Enterococcus hirae): 3 µM (≈ 1.08 µg/mL)
- MIC (Listeria innocua): 11 µM (≈ 3.98 µg/mL)
- MIC (Listeria monocytogenes [21]): 6 µM (≈ 2.17 µg/mL)
- MIC (Listeria monocytogenes [22]): 6 µM (≈ 2.17 µg/mL)
- MIC (Listeria monocytogenes [23]): 6 µM (≈ 2.17 µg/mL)
- MIC (Listeria monocytogenes [24]): 6 µM (≈ 2.17 µg/mL)
- MIC (Staphylococcus aureus [25]): 1.4 µM (≈ 0.506 µg/mL)
- MIC (Staphylococcus aureus [26]): 0.7 µM (≈ 0.253 µg/mL)
- MIC (Staphylococcus aureus [27]): 0.7 µM (≈ 0.253 µg/mL)
- MIC (Staphylococcus aureus [28]): 0.7 µM (≈ 0.253 µg/mL)
- MIC (Staphylococcus aureus [29]): 0.7 µM (≈ 0.253 µg/mL)
- MIC (Staphylococcus aureus [30]): 0.7 µM (≈ 0.253 µg/mL)
- MIC (Staphylococcus aureus [31]): 1.4 µM (≈ 0.506 µg/mL)
- MIC (Staphylococcus aureus [32]): 177 µM (≈ 64 µg/mL)
- MIC [33]: 1.4 µM (≈ 0.506 µg/mL)
- MIC [35]: 89 µM (≈ 32.2 µg/mL)
- MIC [36]: 3 µM (≈ 1.08 µg/mL)
- MIC [37]: 3 µM (≈ 1.08 µg/mL)
- MIC [38]: 3 µM (≈ 1.08 µg/mL)
- MIC (Mammaliicoccus sciuri): 3 µM (≈ 1.08 µg/mL)
- MIC (Streptococcus agalactiae): 1.4 µM (≈ 0.506 µg/mL)
SMILES: CC1COc2c(N3CCN(C)CC3)c(F)cc3c(=O)c(C(=O)O)cn1c23 (stereo unspecified) [OFLOXACIN]
- MIC [34]: 0.7 µM (≈ 0.253 µg/mL)
